# High-throughput results: PubChem BioAssay, several laboratories
# Hits are enriched below; roughly 2% of the tested compounds scored in any of these assays.
# HCV NS3 hel inh = inhibitors of Hepatitis C virus NS3 helicase | NS3 helicase DNA unwinding, Cy5 molecular beacon fluorescence | inhibition, % at 10.9 µM | 290,000 tested, 0.56% active | AID 1800;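 active means inhibition above the mean of all tested compounds plus 3 SD, set per campaign, cut at about 35% in these data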
#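 Measured by: Cy5 fluorescence, 0 and 60 min reads / Assay system: NS3 helicase fragment of HCV / Control set: low DMSO, high thioflavine S at 110 µM / Times: 1 h reaction at 25 °C, ATP-initiated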
# eIF4H inh = inhibitors of RNA binding by human eIF4H | Q15056 | eIF4H fluorescence polarization binding assay | inhibition, % at 35 µM | 290,000 tested, 0.94% active;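 further: calls also rest on retests at 20 µM and on dose response follow-up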
# PABP1 MLLE inh = blocks PAM2 peptide binding to the PABP1 MLLE domain; P11940; GST-MLLE / FITC-PAM2 fluorescence polarization; inhibition, % at 20 µM; 360,000 tested, 0.36% active; AID 588489; in the data active means inhibition above about 35%, passing the limit was not always enough
# HCV core dimer = HCV core protein dimerization inhibition. inhibition, % at 5 µM. 300,000 tested, 0.33% active. AID 1899. TR-FRET GST/Flag-core106 dimerization, 1536-well;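 active means inhibition above the mean of all tested compounds plus 3 SD, set per screening campaign, cut at about 45% in these data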
#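 test system = GST/Flag-tagged HCV core106 proteins | probe or stimulus = Eu donor and XL665 acceptor anti-tag antibodies | times = compound-protein-antibody incubation 4 h at 22.5 °C | signal = TR-FRET, excitation 340 nm, emission 617 and 671 nm | measure = percent inhibition of core106 dimerization signal | controls = wells lacking GST-core106 and wells with excess unlabelled core106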
# FID counter = counter-screen for HCV NS3 helicase inhibitors: DNA intercalator displacement. DNA fluorescent intercalator displacement, fluorescence. inhibition, % at 7.9 µM. 290,000 tested, 0.17% active. AID 1845; in the data active means inhibition above about 37%;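 further: higher means more ethidium bromide displaced from hairpin DNA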
# PABP polyA inh = blocks human PABP binding to poly(A) RNA; 290,000 tested, 1% active; fluorescence polarization; inhibition, % at 35 µM; P11940;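 further: calls also rest on retests at 20 µM and on dose response follow-up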
# Hits are given with their value; - = inactive; ? = inconclusive; . = no result shown; + = active, no number. Unless noted, how the calls were made is not given here.
SMILES,HCV NS3 hel inh,eIF4H inh,PABP1 MLLE inh,HCV core dimer,FID counter,PABP polyA inh
O=C(N/N=C/C=C/c1ccccc1[N+](=O)[O-])c1cccs1,-,-,-,-,-,-
O=C(NCc1ccccc1)c1cc(-c2ccncc2)nc2ccccc12,-,-,-,-,-,-
O=c1c2cc(N3CCOCC3)ccc2[nH]c(=S)n1Cc1ccccn1,-,37,-,-,-,52
Cc1cc(C(=O)OCC(=O)c2ccc(Cl)c([N+](=O)[O-])c2)c2cccc(C)c2n1,-,-,-,46.4,-,-
CC(C)Cc1nnc(NC(=O)C2CCN(C(=O)c3ccc(F)cc3)CC2)s1,.,.,-,-,.,.
Cc1ccc(NS(=O)(=O)c2ccc(-c3coc(C)n3)cc2)c(Cl)c1,.,.,-,.,.,.
CCOc1ccc(CC(=O)N2CCN=C2SCc2ccc([N+](=O)[O-])cc2)cc1,-,+,-,-,-,68
O=C(O)c1ccc(-n2c(-c3cc(-c4ccco4)[nH]n3)n[nH]c2=S)cc1,-,87,-,-,-,61
CCOc1ccc(NC(=O)CCC(=O)N/N=C(\C)c2cccs2)cc1,-,-,-,-,-,-
Cc1c2ccccc2nc2ccccc12,.,.,-,-,.,.
COc1ccc(C(=O)CCN2CCC(C)CC2)cc1,-,-,44,-,-,-
CN(CC(=O)Nc1cccc(F)c1)C(=O)CCCN1C(=O)c2cccc3cccc(c23)C1=O,.,.,-,-,.,.
O=c1cc(CSc2n[nH]c(-c3ccncc3)n2)nc2sccn12,-,63,-,53,-,-
O=C1NC(c2ccccc2Cl)Nc2ccccc21 (centres undefined),-,-,-,-,-,-
Cc1ccc(C(=O)NCC(=O)OCc2nnc(-c3ccc([N+](=O)[O-])cc3)o2)s1,.,.,-,.,.,.
O=C1NC(c2ccccc2)(C(F)(F)F)SC2=CCCCCN12 (centres undefined),-,-,42.3,-,-,-
CC(C)(C)[C@H]1COC(=O)CCCC/C=C\C[C@H](CC(=O)N(CCO)Cc2ccccc2)C(=O)N1,.,.,-,.,.,.
Cc1ccc(OC2CCN(C(=O)[C@H]3O[C@@H](n4ccc(N)nc4=O)[C@H](O)[C@@H]3O)CC2)cc1,.,.,-,.,.,.
COc1cc2cc3c(N)c(C(=O)NCc4ccco4)sc3nc2cc1OC,-,82,-,-,-,109
O=Cc1cccc(OC(=O)/C=C/c2ccco2)c1,-,89,-,-,-,70
Cc1ccc2nc(NCc3ccco3)c(C=NCc3ccco3)c(=O)n2c1,-,68,-,-,-,86
CC(Cl)=CCn1c(NCCc2ccccc2)nc2c1c(=O)n(C)c(=O)n2C,.,.,-,.,.,.
Cc1ccc(-n2ncc(C(=O)Nc3cc(Cl)cc(Cl)c3)c2C2CCNCC2)cc1C,-,-,-,.,43,-
CN1OC[C@@H]2CN[C@H](c3cccc(Oc4ccccc4)c3)C[C@@H]21,.,.,-,.,.,.
CCc1ccc(S(=O)(=O)NC(=S)NC2CCCCC2)cc1,-,-,42.8,-,-,-
SMILES,HCV NS3 hel inh,eIF4H inh,PABP1 MLLE inh,HCV core dimer,FID counter,PABP polyA inh
CSCCC(=O)N1CCCC(N(C)CCc2ccccc2)C1 (centres undefined),-,-,-,-,-,-
CCNC(=O)c1ccc2c(c1)C1C3CCC(C3)C1C(c1ccccc1)N2 (centres undefined),-,-,-,-,95.9,-
CC1CCCN(Cc2c(O)ccc3c2O/C(=C\c2ccco2)C3=O)C1 (centres undefined),-,85,-,-,-,5.8
Cc1cc(=O)oc2cc(NC(=O)COc3cccc(C(F)(F)F)c3)ccc12,.,.,-,.,.,.
O=C(CNC(=O)c1cccc(OC(F)F)c1)OCc1cc(=O)n2cc(Br)ccc2n1,-,-,-,-,-,+
COC(=O)c1cc2c(n1S(=O)(=O)c1ccc(C)cc1)C(=O)C(=O)c1[nH]cc(C(=O)OCc3ccccc3)c1-2,.,.,-,.,.,.
Cc1onc(-c2ccccc2)c1C(=O)Nc1sc2c(c1C(N)=O)CCC2,-,-,-,62,-,-
COc1cc(-c2nnc(SCC(=O)c3cc(C)n(CC4CCCO4)c3C)o2)cc(OC)c1OC (centres undefined),-,70,-,-,-,107
COc1cc(NC(=O)COc2ccc([N+](=O)[O-])cc2)ccc1NC(=O)c1ccco1,.,.,-,.,.,.
CCN(C(=O)CN1C(=O)S/C(=C\C=C\c2ccccc2)C1=O)C1CCS(=O)(=O)C1 (centres undefined),-,-,-,46,-,-
O=C1C=C(c2ccccc2)C[C@@H](c2ccc(Cl)cc2)C1,.,.,-,.,.,.
